Holding throughout (format): cell-based
Series [1] addresses T1, Aryl hydrocarbon receptor (Homo sapiens, UniProt P35869).
T1 sequence (P35869 whole entry): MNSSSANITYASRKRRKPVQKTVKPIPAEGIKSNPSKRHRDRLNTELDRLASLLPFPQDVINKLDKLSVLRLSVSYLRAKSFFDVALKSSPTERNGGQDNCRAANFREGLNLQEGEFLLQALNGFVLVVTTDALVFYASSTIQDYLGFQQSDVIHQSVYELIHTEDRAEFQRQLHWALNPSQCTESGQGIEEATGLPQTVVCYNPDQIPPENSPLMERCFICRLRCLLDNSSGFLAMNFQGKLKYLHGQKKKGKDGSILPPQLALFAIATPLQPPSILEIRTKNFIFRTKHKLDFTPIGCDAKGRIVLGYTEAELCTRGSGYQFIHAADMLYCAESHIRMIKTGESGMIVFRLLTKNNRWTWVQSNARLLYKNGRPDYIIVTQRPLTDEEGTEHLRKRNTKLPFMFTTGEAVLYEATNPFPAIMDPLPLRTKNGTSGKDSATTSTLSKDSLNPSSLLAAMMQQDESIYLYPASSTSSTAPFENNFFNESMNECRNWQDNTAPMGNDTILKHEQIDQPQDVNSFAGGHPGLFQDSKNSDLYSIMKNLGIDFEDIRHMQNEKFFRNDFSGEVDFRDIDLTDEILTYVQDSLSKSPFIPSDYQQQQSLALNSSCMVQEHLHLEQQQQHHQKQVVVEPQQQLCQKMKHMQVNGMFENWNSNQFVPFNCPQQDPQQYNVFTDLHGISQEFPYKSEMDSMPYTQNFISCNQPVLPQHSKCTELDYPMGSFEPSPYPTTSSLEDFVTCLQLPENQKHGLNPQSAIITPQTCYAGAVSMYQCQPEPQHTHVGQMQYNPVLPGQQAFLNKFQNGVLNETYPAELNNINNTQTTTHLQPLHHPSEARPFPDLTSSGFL
The series is described as follows: Agonist activity at AhR (unknown origin) expressed in mouse H1L1.1c2 cells at 1 to 100 uM after 8 to 10 hrs by luciferase reporter gene assay. The method in brief:
(§1)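 AhR luciferase reporter cells were grown and treated with compounds at three concentrations (1, 10 and 100 μM). The reference ligand FICZ was run at 1 μM. The read-out was luciferase activity. Data are given as mean ± SD, with significance at P < 0.05, < 0.01 and < 0.001.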
A general note: A reporter such as luciferase makes a cellular process visible.

The target in series [2] is T1, Aryl hydrocarbon receptor. In words: Antagonist activity at AhR (unknown origin) expressed in mouse H1L1.1c2 cells assessed as inhibition of FICZ-induced AhR activation at 1 to 100 uM after 8 to 10 hrs by luciferase reporter gene assay.
Series [3] deals with T1, Aryl hydrocarbon receptor. In words: Agonist activity at AhR (unknown origin) expressed in mouse H1L1.1c2 cells at 100 uM after 8 to 10 hrs by luciferase reporter gene assay.
Series [4] concerns the target T1, Aryl hydrocarbon receptor. The series is described as follows: Agonist activity at AhR (unknown origin) expressed in mouse H1L1.1c2 cells after 8 to 10 hrs by luciferase reporter gene assay. The method in brief: as §1

As for `CCCOc1ccc2ccc(=O)oc2c1` [7-PROPOXYCOUMARIN], the Activity result in series [1] was “Not Active”. For the same molecule, the “inhibition (INH)” value in series [2] is “Active”.

Turning to `C=CCOc1ccc2ccc(=O)oc2c1` [7-ALLYLOXYCOUMARIN], in series [1], the Activity entry is listed as “Not Active”. The “inhibition (INH)” value in series [2] is reported as “Not Active”.

Regarding `COc1ccc2ccc(=O)oc2c1` [HERNIARIN], the Activity entry in series [1] is “Not Active”. Besides, the “inhibition (INH)” value in series [2] is listed as “Not Active”.

Regarding `CC(C)=CCC/C(C)=C/COc1ccc2ccc(=O)oc2c1`, in series [1], the Activity result is “Not Active”. The “inhibition (INH)” value in series [2] was “Not Active”.

Regarding `O=c1ccc2ccc(O)cc2o1` [UMBELLIFERONE], the Activity entry in series [1] is given as “Not Active”. The “inhibition (INH)” value in series [2] was “Not Active”.

For the molecule `CCC#CCOc1ccc2ccc(=O)oc2c1` [7-(2-PENTYNYLOXY)COUMARIN], the result in series [3] was Active. In series [2], the “inhibition (INH)” value is reported as “Not Active”.

As to `CC(C)(C)COc1ccc2ccc(=O)oc2c1`, the outcome in series [3] was Active. Further, the “inhibition (INH)” value in series [2] is listed as “Not Active”.

Consider `CCOc1ccc2ccc(=O)oc2c1` [ETHOXYCOUMARIN], for which the Activity entry in series [1] was “Not Active”. For the same molecule, the “inhibition (INH)” value in series [2] is “Not Active”.

Regarding `C/C=C/COc1ccc2ccc(=O)oc2c1` [(E)-7-(2-BUTENYLOXY)COUMARIN], the result in series [3] was Active. Further, the “inhibition (INH)” value in series [2] was “Not Active”.

Turning to `COc1cc(/C=C/C(=O)O)ccc1OC/C=C(\C)CCC=C(C)C`, the Activity entry in series [1] is “Not Active”. Moreover, the “inhibition (INH)” value in series [2] is listed as “Not Active”.

Consider `CC(C)=CCOc1ccc2ccc(=O)oc2c1` [7-PRENYLOXYCOUMARIN], for which the Activity entry in series [4] was “Dose-dependent effect”. In series [2], the “inhibition (INH)” value is reported as “Not Active”.

In the case of `COc1cc(/C=C/C(=O)O)ccc1OCC=C(C)C` [BOROPINIC ACID], the Activity entry in series [4] is listed as “Dose-dependent effect”. In series [2], the “inhibition (INH)” value was “Not Active”.

For `CC(C)CCOc1ccc2ccc(=O)oc2c1`, the Activity result in series [1] is recorded as “Not Active”. In series [2], the “inhibition (INH)” value is “Not Active”.
